Sampled rows, rich in hits. Any-hit rate of the full collection: about 1.4%.
Diaphorase act: counter-screen for diaphorase-based assays: diaphorase activators and chemical reducers. Diaphorase/resazurin coupled assay, resorufin fluorescence, 16 min; active compounds read high; 1 = vehicle wells, 0 = NADH-free wells. 190,000 tested, 0.005% active. activation factor at 20 µM;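 active = diaphorase activity raised at least twofold by the compound at 20 µM; inactive = activation factor below 2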
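Assay system: bacterial diaphorase enzyme (C. kluyveri) / Input: enzyme 0.07 U/mL final / Medium: 50 mM HEPES pH 7.4 with 4.542 mM MgCl2, 0.005% Tween 20 / Doses: single compound dose of 20 µM, 1% DMSO final / Incubation: 16 min enzyme reaction, ambient temperature / Signal: fluorescence, excitation 544 nm and emission 590 nm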
GSH fluor: GSH bead compound fluorescence profile. GSH beads flow cytometry, compound fluorescence 488/530 nm; active compounds read high. fluorescence (KMESF) at 10 µM. 190,000 tested, 0.25% active. AID 1776; in the data active = fluorescence above about 89;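 also: glutathione beads carrying GST-tagged Bcl family fusion proteins plus one bare bead set; values are compound well signal with DMSO vehicle wells as background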
PMI act: activators of human phosphomannose isomerase | P34949 | activation factor at 20 µM | 190,000 tested, 0.005% active | purified human PMI, coupled resazurin fluorescence, 20 min; active compounds read high; 1 = vehicle control, 0 substrate-free wells;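 active = activation factor of 2 or more at 20 µM, relative to plate controls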
Target sequence (P34949 whole entry, looked up): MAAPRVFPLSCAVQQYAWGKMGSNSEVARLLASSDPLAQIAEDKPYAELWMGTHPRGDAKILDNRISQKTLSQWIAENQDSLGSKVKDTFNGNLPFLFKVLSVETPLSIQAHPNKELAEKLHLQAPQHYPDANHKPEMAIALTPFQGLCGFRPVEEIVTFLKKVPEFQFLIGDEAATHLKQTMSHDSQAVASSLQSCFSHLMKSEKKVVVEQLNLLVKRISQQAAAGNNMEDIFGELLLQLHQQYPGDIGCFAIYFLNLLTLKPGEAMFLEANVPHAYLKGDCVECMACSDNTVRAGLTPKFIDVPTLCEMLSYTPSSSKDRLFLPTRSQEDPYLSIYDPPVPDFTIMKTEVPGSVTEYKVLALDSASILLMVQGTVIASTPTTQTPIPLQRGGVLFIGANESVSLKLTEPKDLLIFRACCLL
PMI act satM6P: activators of human phosphomannose isomerase at near-saturating mannose 6-phosphate. AID 1216. activation factor at 20 µM. P34949. coupled PMI enzyme assay, resazurin fluorescence, 20 min; active compounds read high; 1 = untreated enzyme, 0 = substrate-free blank. 190,000 tested, 0.34% active;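 active = activation factor of 2 or more at 20 µM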
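Material: human phosphomannose isomerase with PGI, G6PDH, diaphorase coupling enzymes; amount: PMI at 15 ng/mL final; also added: Mannose-6-phosphate 1.0 mM (near-saturating) plus 0.22 mM NADP+; incubation: enzyme reaction with compound 20 min at room temperature; signal: resorufin fluorescence (Ex 544/Em 590 nm) from resazurin via diaphorase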
Avidin fluor: avidin bead compound fluorescence profile; Avidin beads, compound fluorescence 488/530 nm, flow cytometry; active compounds read high; fluorescence (KMESF) at 10 µM; 220,000 tested, 0.38% active; AID 1775; in the data active = fluorescence above about 47
p47phox inh: p47phox (human) inhibition. P14598. p47phox/p22phox peptide binding, fluorescence polarization, 2 h. inhibition, % at 24.7 µM. 220,000 tested, 0.53% active. AID 1274;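 active = inhibition above about 30%, limit read from the data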;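 also: 0% = p47phox with labelled peptide and 100% = labelled peptide alone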
Numbers without * were called inactive; / = not tested or not shown; + = active, no number.

SMILES	Diaphorase act	GSH fluor	PMI act	PMI act satM6P	Avidin fluor	p47phox inh
[O-]C1=N/[N+](=C/c2ccccc2Cl)CC1	0.9	30	1.5	2*	4	-3
CCOC(=O)C1C(=O)NC(SCC(=O)Nc2nccs2)=C(C#N)C1c1ccccc1OCC (centres undefined)	0.9	25	0.5	0.7	21	-4
CC(=O)/C(=N\Nc1ccc(C)cc1)N1CCOCC1	1	30	1.5	2.6*	8	0
O=C(CCC1CCCN(C(=O)c2cncs2)C1)NCc1ccc(F)c(F)c1 (centres undefined)	1	13	1	0.9	220*	0
Cc1ccc(-c2nnc(N3CCCCC3)c3ccccc23)cc1S(=O)(=O)N1CCN(C)CC1	0.8	27	1	1.1	11	-11
CC(C)N(Cc1nc(-c2ccccc2)no1)C(=O)c1ccc([N+](=O)[O-])cc1	0.9	10	1	1	10	3
O=C(Nc1cnn(Cc2ccc(F)cc2)c1)c1cc(-c2cccs2)on1	1.1	53	1.1	1.1	2	0
O=c1cc(CN2CCCc3ccccc32)nc2sccn12	0.9	13	1.8	2.1*	9	0
O=C(Cn1cc(C(F)(F)F)ccc1=O)Nc1cccc(S(=O)(=O)N2CCOCC2)c1	0.8	11	0.9	0.9	96*	-15
CCC(C)[C@@H](NC(=O)OC(C)(C)C)c1nnc(S(=O)(=O)Cc2cccc(C)c2)o1 (some centres undefined)	0.8	23	0.8	0.9	8	60*
Cc1ccc(NC(=S)N/N=C2\CCCCC2C)cc1 (centres undefined)	0.8	16	1.8	2*	11	4
CCCCn1c(C)nc2c(=O)n(C)c(=O)[nH]c21	0.9	24	0.9	1	11	-15
CC1(C)Cc2c(oc3ncn4ncnc4c23)CO1	0.8	20	1	1	30	-8
Fc1cccc(Nc2nc(Cl)nc(Cl)n2)c1	1	9	1.8	2.2*	8	-9
CN1CCN(C(CNS(=O)(=O)c2ccc(Cl)cc2)c2cccnc2)CC1 (centres undefined)	0.9	33	0.9	0.9	130*	-6
COc1ccc(/C=N/Nc2nc(Nc3ccccc3)nc(N3CCCC3)n2)cc1	1	24	1	1	78*	1
CC(C)(C)C1CCC(=NNC(=O)CN(c2ccccc2)S(=O)(=O)c2ccccc2[N+](=O)[O-])CC1 (centres undefined)	1	20	1	1	53*	-2
O=C(NNS(=O)(=O)c1ccc(CCCl)cc1)C(O)(c1ccccc1)c1ccccc1	0.9	12	0.9	1	10	16
O=C1NC(=O)/C(=C/c2cccc(O)c2)N1	/	/	/	/	/	-7
CC[n+]1ccc(C[n+]2ccccc2)c2ccccc21	0.8	6	0	0	12	79*
CSC1=N/C(=C\c2cccc(Cl)c2)C(=O)N1N(C)C	/	/	/	/	6	3
CCOC(=O)c1cn(CC2CC2)c2cc(F)c(F)cc2c1=O	0.9	26	0.8	0.9	54*	4
CN1C(=S)SC(/[N+]([O-])=C/c2cccnc2)C1(C)C (centres undefined)	1	28	1	1.1	8	-9
CC1CCCC/C1=N\NC(=S)Nc1cccnc1 (centres undefined)	0.9	14	1.7	1.9	9	-3
Cn1nnc(NC(=O)CSc2nnnn2-c2ccc(F)cc2)n1	0.9	27	0.9	0.9	14	-10
SMILES	Diaphorase act	GSH fluor	PMI act	PMI act satM6P	Avidin fluor	p47phox inh
N#CC1(Nc2ccccc2)C(=O)Nc2ccccc21 (centres undefined)	0.9	12	1	1	14	-5
COc1ccc(OCCSc2nnc(-c3ccccc3)n2N)cc1	0.9	28	1	0.9	63*	-6
CCOc1ccc(N/C=C/C(=O)c2ccccc2)c([N+](=O)[O-])c1	1	11	1	1	10	31*
Cc1ccc(S(=O)(=O)N2CCOCC2)cc1C(=O)NCCCn1ccnc1	1	31	1	1	7	-7
Cc1[nH]n2c(=O)cc(C(C)(C)C)nc2c1-c1ccccc1	0.9	14	0.9	0.9	34	-4
Cc1ccccc1-n1c(=O)c2ccccc2n2cnnc12	0.8	4	1	1	10	7
Cc1nc(NCc2ccco2)c2c(C)c(C)sc2n1	0.9	25	1	1.1	11	-4
O=C(O)CCCn1cc(NC(=O)COc2ccccc2[N+](=O)[O-])cn1	0.9	13	1	1	8	-6
Cc1noc(/C=C/c2ccco2)c1S(=O)(=O)N1CCC(C(=O)N2c3ccccc3CC2C)CC1 (centres undefined)	0.8	15	0.8	0.8	6	-100
C=CCNC(=O)COC(=O)c1ccc(Sc2nncn2C)c([N+](=O)[O-])c1	0.9	5	1	0.9	86*	-11
c1ccc2c(c1)CCCC2NC1=NCCC1 (centres undefined)	0.9	256*	0.9	0.8	11	-10
CC1=NN(c2ccc(Cl)c(C(=O)O)c2)C(=O)C1	0.9	16	1	1	12	-5
COC(=O)c1c(NC(=O)CCCC(=O)O)sc2c1CCC2	0.8	11	1	1	17	-1
COc1ccc(CCN2C(=O)c3ccccc3C2(O)c2ncc[nH]2)cc1OC (centres undefined)	0.9	146*	1	1	4	-15
CCCC1Nc2ccc(C(=O)O)cc2C2C=CCC12 (centres undefined)	0.9	7	1.6	2*	3	-12
O=C1/C(=C/N(C(=O)c2ccco2)c2ccc(Br)cc2)Sc2ccccc21	0.9	6	1	1	1	-36
O=C1C2CCCN2C(c2cccc(Br)c2)N1c1ccc(F)cc1 (centres undefined)	0.9	16	1.1	1	48*	-17
O=C(COc1ccccc1[N+](=O)[O-])Nc1ccc2c(c1)OCO2	0.8	10	0.9	0.7	9	-2
COc1ccc(C(=O)/C=C/C(=O)N(CC(=O)NC2CCCCC2)Cc2ccccc2OC)c(O)c1	1	17	1	1.1	7	33*
Cc1ccc(Nc2c3c(nc4ncnn24)CCC3)cc1	0.9	37	0.9	0.9	82*	-1
CCOc1ccccc1Nc1ncccc1C(=O)N1CCCC1	1.1	11	1	1	22	-1
O=C(NC1CCCC1)C1CC(c2ccc(F)cc2)=NO1 (centres undefined)	1	32	1.2	1.1	18	60*
Cc1cccc(OCC(=O)N2CCOCC2)c1	1.1	11	1.1	1.1	277*	-14
COc1cc2c(cc1OC)CN(Cc1cc(=O)oc3cc(C)c(Cl)cc13)CC2	0.9	8	1.7	2.3*	15	-28
O=C(/C=C/c1ccccc1)NNc1ccc(Cl)cc1	1	17	1.8	2.7*	6	-3
O=C(/C=C/c1ccccc1)NNC(=O)c1cccc(Cl)c1	0.9	25	0.9	0.8	10	-7

Source: PubChem
